Test [1] relates to Mycobacterium tuberculosis. Description: Antibacterial activity against Mycobacterium tuberculosis H37Rv harboring LuxAB incubated for 10 days under anaerobic conditions followed by incubation under aerobic conditions for 28 hrs by LORA method. Format: functional. In a few lines:
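MIC against H37Rv by low oxygen recovery assay (LORA). Test concentrations 0.02 to 5 μg/mL.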

Test [2] deals with Mycobacterium tuberculosis. Description: Antibacterial activity against RMP-resistant Mycobacterium tuberculosis after 7 days by microplate alamar blue assay. Format: functional. Particulars: 168 h. Put shortly:
(§1)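 MABA MIC against rINH and rRMP Mtb strains. Test concentrations 0.002 to 0.5 μg/mL.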
A general note: The colour change of resazurin is a common sign of viable cells or microbes.

Test [3] deals with Mycobacterium tuberculosis. Kind of test: Antibacterial activity against INH-resistant Mycobacterium tuberculosis after 7 days by microplate alamar blue assay. Particulars: 168 h. It counts as functional. In a few lines: as §1
For test [4], the system named is Mycobacterium tuberculosis. Kind of test: Antitubercular activity against Mycobacterium tuberculosis H37Ra harboring pTYOK infected in Balb/c mouse assessed as reduction in lung bacterial burden at 10 mg/kg, po administered once daily via gavage for 5 days measured post last dose by luminometric method. It counts as functional. Put shortly: (§2)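 Mice infected i.v. with log-phase selectable marker-free autoluminescent Mtb H37Ra, 2 ×10^6 CFU per mouse. Dosed once daily by oral gavage for 5 consecutive days at 10 or 50 mg/kg/day. Untreated group received CMC-Na. Bacterial burden read daily as bioluminescence (RLU) in the same live mice.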

For test [5], the system named is Mycobacterium tuberculosis. Kind of test: Antitubercular activity against Mycobacterium tuberculosis H37Ra harboring pTYOK infected in Balb/c mouse assessed as reduction in spleen bacterial burden at 10 mg/kg, po administered once daily via gavage for 5 days measured post last dose by luminometric method. Format: functional. In a few lines:
as §2

Test [6] relates to Mycobacterium tuberculosis. Description: Antitubercular activity against Mycobacterium tuberculosis H37Ra harboring pTYOK infected in Balb/c mouse assessed as reduction in bacterial burden administered once daily via oral gavage for 5 days measured post last dose by luminometric method. It counts as functional, organism-based. Put shortly:
as §2

The test system of test [7] is Mycobacterium tuberculosis. Description: Antitubercular activity against Mycobacterium tuberculosis H37Ra harboring pTYOK infected in Balb/c mouse assessed as reduction in spleen bacterial burden at 50 mg/kg, po administered once daily via gavage for 5 days measured post last dose by luminometric method. Format: functional. Put shortly: as §2
The test system of test [8] is Mycobacterium tuberculosis. Description: Antitubercular activity against Mycobacterium tuberculosis H37Ra harboring pTYOK infected in Balb/c mouse assessed as reduction in lung bacterial burden at 50 mg/kg, po administered once daily via gavage for 5 days measured post last dose by luminometric method. It counts as functional. Put shortly: as §2

≈ marks a conversion by molar mass, not a printed value.

The MIC90 is an inhibitory concentration at the 90% level, which refers to growth in some studies and to a panel of isolates in others. Low values mean higher susceptibility, high ones lower susceptibility. As to `COc1ccn2nc(C)c(C(=O)NCc3cnc(-c4ccc(OC(F)(F)F)cc4)s3)c2c1`, in test [1], the MIC90 was greater than 5 µg/mL.

With `CC(=O)NC[C@H]1CN(c2ccc(N3CCOCC3)c(F)c2)C(=O)O1` [LINEZOLID], the MIC90 in test [2] amounted to 1.87 µg/mL (≈ 5.54 µM); in test [3], 953 ng/mL (≈ 2.82 µM); in test [1] it was 5.98 µg/mL (≈ 17.7 µM).

With `COc1ccn2nc(C)c(C(=O)NCc3ccc(-c4ccc(OC(F)(F)F)cc4)c(C)c3)c2c1`, the MIC90 in test [2] is less than 0.002 µg/mL; in test [3], less than 2 ng/mL; in test [1] it was 2.28 µg/mL (≈ 4.86 µM).

`COc1ccn2nc(C)c(C(=O)NCc3ncc(-c4ccc(OC(F)(F)F)cc4)o3)c2c1` showed an MIC90 in test [1] of 2.84 µg/mL (≈ 6.36 µM).

Turning to `CO[C@H]1/C=C/O[C@@]2(C)Oc3c(C)c(O)c4c(O)c(c(/C=N/N5CCN(C)CC5)c(O)c4c3C2=O)NC(=O)/C(C)=C\C=C\[C@H](C)[C@H](O)[C@@H](C)[C@@H](O)[C@@H](C)[C@H](OC(C)=O)[C@@H]1C` [RIFAMPIN], the “fold change (FC)” value in test [4] is listed as 1.42 log10RLU; in test [5], 1.34 log10RLU. Further, the MIC90 in test [2] was greater than 2 µg/mL; in test [3] it was less than 8 ng/mL; in test [1] it was 2.95 µg/mL (≈ 3.58 µM).

With `COc1ccn2nc(C)c(C(=O)NCc3ccc(-c4ccc(OC(F)(F)F)cc4)cc3C(F)(F)F)c2c1`, the MIC90 in test [1] is greater than 5 µg/mL.

Consider `COc1nc2ccc(Br)cc2cc1[C@@H](c1ccccc1)[C@@](O)(CCN(C)C)c1cccc2ccccc12` [BEDAQUILINE], for which the MIC90 in test [2] is less than 0.016 µg/mL; in test [3], less than 16 ng/mL.

As for `COc1ccn2nc(C)c(C(=O)NCc3ncc(-c4ccc(OC(F)(F)F)cc4)[nH]3)c2c1`, the MIC90 in test [1] is greater than 5 µg/mL.

For `COc1ccn2nc(C)c(C(=O)NCc3ccc(-c4ccc(OC(F)(F)F)cc4)nc3)c2c1`, the results for the MIC90 in test [2], in test [3] and in test [1] were 0.458 µg/mL (≈ 1 µM), 4 ng/mL (≈ 0.00876 µM) and 4.36 µg/mL (≈ 9.55 µM), respectively.

With `COc1ccn2nc(C)c(C(=O)NCc3ccc(-c4ccc(OC(F)(F)F)cc4)cc3F)c2c1`, the MIC90 is less than 0.002 µg/mL in test [2], 4 ng/mL (≈ 0.00845 µM) in test [3] and greater than 5 µg/mL in test [1].

For `COc1ccn2nc(C)c(C(=O)NCc3ccc(-c4ccc(OC(F)(F)F)cc4)c(OC)c3)c2c1`, the MIC90 was less than 0.002 µg/mL in test [2], 3 ng/mL (≈ 0.00618 µM) in test [3] and greater than 5 µg/mL in test [1].

For `COc1ccn2nc(C)c(C(=O)NCc3ccc(-c4ccc(OC(F)(F)F)cc4)cc3OC)c2c1`, the MIC90 in test [1] came to 2.25 µg/mL (≈ 4.63 µM).

For `COc1ccn2nc(C)c(C(=O)NCc3ccc(-c4ccc(OC(F)(F)F)cc4)c(F)c3)c2c1`, the MIC90 in test [2] was less than 0.002 µg/mL; in test [3], 4 ng/mL (≈ 0.00845 µM); in test [1], greater than 5 µg/mL.

For `NNC(=O)c1ccncc1` [ISONIAZID], the MIC90 was 0.438 µg/mL (≈ 3.19 µM) in test [2], greater than 8000 ng/mL in test [3] and greater than 128 µg/mL in test [1].

The compound `COc1ccn2nc(C)c(C(=O)NCc3cn(-c4ccc(OC(F)(F)F)cc4)nn3)c2c1` gave an MIC90 in test [1] greater than 5 µg/mL.

Turning to `COc1ccn2nc(C)c(C(=O)NCc3ccc(-c4ccc(OC(F)(F)F)cc4)c(C(F)(F)F)c3)c2c1`, the figures for the MIC90 in test [2], in test [3] and in test [1] were less than 0.002 µg/mL, 3 ng/mL (≈ 0.00573 µM) and greater than 5 µg/mL, respectively.

The compound `COc1ccn2nc(C)c(C(=O)NCc3ccc(-c4ccc(OC(F)(F)F)cc4)cc3C)c2c1` yielded an MIC90 in test [1] greater than 5 µg/mL.

For `COc1ccn2nc(C)c(C(=O)NCc3ccc(-c4ccc(OC(F)(F)F)cc4)cn3)c2c1`, the Activity result in test [6] was “Dose-dependent effect”. In addition, the MIC90 is less than 0.002 µg/mL in test [2], 2 ng/mL (≈ 0.00438 µM) in test [3] and greater than 5 µg/mL in test [1]. Further, the “fold change (FC)” value in test [7] was 0.61 log10RLU; in test [8] it was 1 log10RLU.

Regarding `COc1ccn2nc(C)c(C(=O)NCc3nnc(-c4ccc(OC(F)(F)F)cc4)o3)c2c1`, the MIC90 in test [1] is greater than 5 µg/mL.

Turning to `COc1ccn2nc(C)c(C(=O)NCc3ccc(-c4ccc(OC(F)(F)F)cc4)s3)c2c1`, the MIC90 was 0.465 µg/mL (≈ 1.01 µM) in test [2], 2 ng/mL (≈ 0.00433 µM) in test [3] and greater than 5 µg/mL in test [1].

The values above are taken from ChEMBL document CHEMBL4400576, “Identification of Pyrazolo[1,5-a]pyridine-3-carboxamide Diaryl Derivatives as Drug Resistant Antituberculosis Agents” (ACS Med Chem Lett, 2019).
